{
  "source": "paper PMC5856940",
  "about": "(Saudi Pharmaceutical Journal : SPJ, 2018)",
  "key": {"HEK293T cells [1]": {"test_system": "HEK293T cells", "test": "Cytotoxicity screening of AHAMCs, trypan blue exclusion assay", "format": "cell-based, Human", "conditions": "25 mM, 24 h", "in_short": "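HEK293T cells were grown in DMEM with 10% FBS, 1mM pyruvate and antibiotics/antifungal at 37 °C and 5% CO2. Cells were seeded at 1 × 10^6 per well, grown 24 h, then given fresh medium. Test compound (100 mM DMSO stock, diluted in DMSO then dH2O) was added at 25 mM for 24 h. Cells were trypsinised (0.5%) and live/dead cells counted by trypan blue on a Bürker hemocytometer under bright field.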"}, "HEK293T cells [2]": {"test_system": "HEK293T cells", "test": "Dose-dependent response", "format": "cell-based, Human", "conditions": "24 h; for cytotoxicity at higher concentrations: 50 and 100 mM; for IC50: cell death, trypan blue, 6.25-100 mM", "in_short": "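HEK293T cells were seeded at 1 × 10^6 per well and grown 24 h. Medium was replaced with medium holding test compound at 6.25, 12.5, 25, 50 or 100 mM for 24 h. Read-out was trypan blue exclusion, with % cell death = dead/total cells × 100. IC50 was taken from a fitted concentration–effect curve. Three technical and biological repeats were done.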"}, "HEK293T cells [3]": {"test_system": "HEK293T cells", "test": "Differentiation of apoptosis and necrosis by PI staining", "format": "cell-based, Human", "conditions": "for cell death compared to the other compounds: IC50, 24 and 48 h", "in_short": "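HEK293T cells (1 × 10^6 per well) were grown 24 h, then resuspended in medium with test compound at one fixed concentration for 24 or 48 h. Cells were washed three times in DPBS, trypsinised, washed again, and stained 5 min with 1 mg/mL PI in 2× SSC. Nuclei were imaged by confocal microscopy (ex 535, em 617 nm) and scored as apoptotic or necrotic. About 100 cells were counted per sample, with three technical and biological repeats.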"}, "1321N1 cells": {"test_system": "1321N1 cells", "test": "Cytotoxicity in glioma cells, trypan blue assay", "format": "cell-based, Human", "conditions": "1321N1, 100 µM, 24 h", "in_short": "(§1)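 U-87 MG cells were grown in MEM with L-glutamine, and 1321N1 cells in DMEM with L-glutamine plus 2 mM sodium pyruvate. Both media had 10% FBS, penicillin/streptomycin and amphotericin B, at 37 °C and 5% CO2. Cells were seeded at 1 × 10^5 per well, grown 48 h, then exposed 24 h to 100 µM test compound, 0.1% DMSO or 100 µM temozolomide. Cells were trypsinised and scored by trypan blue. Biological and technical repeats were run.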"}, "U-87 MG cells": {"test_system": "U-87 MG cells", "test": "Cytotoxicity in glioma cells, trypan blue assay", "format": "cell-based, Human", "conditions": "100 µM, 24 h", "in_short": "as §1"}, "HEK293T cells [4]": {"test_system": "HEK293T cells", "test": "Externalized phosphatidylserine, Annexin-V staining", "format": "cell-based, Human", "in_short": "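HEK293T cells were exposed to test compound for 24 or 48 h, trypsinised, washed three times in DPBS and resuspended in annexin-binding buffer. Alexa Fluor 350 Annexin-V conjugate was added for 15 min at 37 °C, and cells were washed in binding buffer. Imaging was by confocal microscopy (ex 346, em 442 nm). About 100 cells were analysed per sample, with three technical and biological repeats.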"}, "[5]": {"test_system": "Syrian Hamster Embryo (SHE) cells", "conditions": "60 µM ref Hahnel et al., 1999; cited from earlier work"}},
  "data": [
    {"molecule": "2-(2-(2,4-dioxopentan-3-ylidene)hydrazinyl)phenylarsonic acid [Compound 12]", "values": [
      {"measurement": "cytotoxicity", "setting": "HEK293T cells [1]", "result": "≤ 30", "unit": "%"}
    ]},
    {"molecule": "2-(2-(2-hydroxy-4-nitrophenyl)hydrazono)-2H-indene-1,3-dione [Compound 2]", "values": [
      {"measurement": "cytotoxicity", "setting": "HEK293T cells [1]", "result": "≤ 30", "unit": "%"}
    ]},
    {"molecule": "4-hydroxy-5-(2-(2,4,6-trioxo-tetrahydro-pyrimidin-5(6H) ylidene)hydrazinyl)benzene-1,3-disulfonic acid [Compound 6]", "values": [
      {"measurement": "cytotoxicity at higher concentrations", "setting": "HEK293T cells [2]", "result": "did not elicit significant cytotoxicity"},
      {"measurement": "IC50", "setting": "HEK293T cells [2]", "result": "77.08 ± 0.5", "unit": "mM"},
      {"measurement": "cell death compared to the other compounds", "setting": "HEK293T cells [3]", "result": "less cell death"},
      {"measurement": "cytotoxicity", "setting": "HEK293T cells [1]", "result": 36, "unit": "%"}
    ]},
    {"molecule": "5-(2-(2,4-dioxopentan-3-ylidene)hydrazinyl)-2,3-dihydrophthalazine-1,4-dione [Compound 13]", "values": [
      {"measurement": "cytotoxicity", "setting": "HEK293T cells [1]", "result": "≤ 30", "unit": "%"}
    ]},
    {"molecule": "5-(2-(2-hydroxy-4-nitrophenyl)hydrazono)pyrimidine-2,4,6(1H,3H,5H)-trione [Compound 7]", "values": [
      {"measurement": "cytotoxicity", "setting": "HEK293T cells [1]", "result": "≤ 30", "unit": "%"}
    ]},
    {"molecule": "5-(2-(2-hydroxyphenyl) hydrazono)pyrimidine-2,4,6(1H,3H,5H)-trione [Compound 5]", "values": [
      {"measurement": "cell death", "setting": "HEK293T cells [2]", "result": "~80", "unit": "%"},
      {"measurement": "IC50", "setting": "HEK293T cells [2]", "result": "50.9 ± 2.5", "unit": "mM"},
      {"measurement": "higher inhibitory effect compared to temozolomide", "setting": "1321N1 cells", "result": 10, "unit": "%"},
      {"measurement": "mortality", "setting": "1321N1 cells", "result": 20, "unit": "%"},
      {"measurement": "apoptosis", "setting": "HEK293T cells [3]; IC50 of compound, 24 h", "result": "about 40%"},
      {"measurement": "necrosis", "setting": "HEK293T cells [3]; IC50 of compound, 24 h", "result": "about 20%"},
      {"measurement": "apoptosis", "setting": "HEK293T cells [3]; IC50 of compound, 48 h", "result": "≈ 60%"},
      {"measurement": "cell death", "setting": "HEK293T cells [3]; IC50 of compound, 48 h", "result": "~80", "unit": "%"},
      {"measurement": "necrosis", "setting": "HEK293T cells [3]; IC50 of compound, 48 h", "result": "about 20%"},
      {"measurement": "lower inhibitory effect compared to temozolomide", "setting": "U-87 MG cells", "result": 10, "unit": "%"},
      {"measurement": "mortality", "setting": "U-87 MG cells", "result": 10, "unit": "%"},
      {"measurement": "cytotoxicity", "setting": "HEK293T cells [1]", "result": 46, "unit": "%"},
      {"measurement": "apoptotic effect (Annexin-V)", "setting": "HEK293T cells [4]; 24 h and 48 h", "result": "more apoptotic effect compared to the other compounds"}
    ]},
    {"molecule": "5-(2-(4,4-dimethyl-2,6-dioxocyclohexylidene)hydrazinyl)-4-hydroxybenzene-1,3-disulfonic acid [Compound 9]", "values": [
      {"measurement": "cytotoxicity at higher concentrations", "setting": "HEK293T cells [2]", "result": "did not elicit significant cytotoxicity"},
      {"measurement": "cell death compared to the other compounds", "setting": "HEK293T cells [3]", "result": "less cell death"},
      {"measurement": "cytotoxicity", "setting": "HEK293T cells [1]", "result": 42, "unit": "%"}
    ]},
    {"molecule": "5-chloro-2-hydroxy-3-(2-(2,4,6-trioxo-tetrahydropyrimidin-5(6H)-ylidene)hydrazinyl)benzenesulfonic acid [Compound 4]", "values": [
      {"measurement": "cytotoxicity", "setting": "HEK293T cells [1]", "result": "≤ 30", "unit": "%"}
    ]},
    {"molecule": "5-chloro-3-(2-(4,4-dimethyl-2,6-dioxocyclohexylidene)hydrazinyl)-2-hydroxybenzenesulfonic acid [Compound 8]", "values": [
      {"measurement": "cell death", "setting": "HEK293T cells [2]", "result": "~80", "unit": "%"},
      {"measurement": "IC50", "setting": "HEK293T cells [2]", "result": "75.5 ± 2.3", "unit": "mM"},
      {"measurement": "apoptosis/necrosis response compared with compound 5", "setting": "HEK293T cells [3]; IC50, 48 h", "result": "lower response"},
      {"measurement": "cytotoxicity", "setting": "HEK293T cells [1]", "result": 45, "unit": "%"},
      {"measurement": "level of apoptosis (Annexin-V)", "setting": "HEK293T cells [4]; 48 h", "result": "lower level of apoptosis"}
    ]},
    {"molecule": "C[C@@H]1Cc2c(Cl)cc(C(=O)N[C@@H](Cc3ccccc3)C(=O)O)c(O)c2C(=O)O1", "note": "[Ochratoxin A]", "values": [
      {"measurement": "intracellular calcium increase compared to untreated cells", "setting": "[5]", "result": 45, "unit": "%"}
    ]},
    {"molecule": "(E)-3-(2-(1-ethoxy-1,3-dioxobutan-2-ylidene)hydrazinyl)-2-hydroxy-5-nitrobenzenesulfonic acid [Compound 1]", "values": [
      {"measurement": "cytotoxicity", "setting": "HEK293T cells [1]", "result": "≤ 30", "unit": "%"}
    ]},
    {"molecule": "(Z)-5-chloro-2-hydroxy-3-(2-(4,4,4-trifluoro-1,3-dioxo-1-(thiophen-2-yl)butan-2-ylidene)hydrazinyl)benzenesulfonic acid [Compound 3]", "values": [
      {"measurement": "cytotoxicity", "setting": "HEK293T cells [1]", "result": "≤ 30", "unit": "%"}
    ]}
  ]
}
